Results from ChEMBL document CHEMBL1221381, “Heterocyclic compounds and aromatic diglycosides from Bretschneidera sinensis” (J Nat Prod, 2010).
≈ marks a conversion by molar mass, not a printed value.

Tests used:
NCI-H446 [1] = assay: Cytotoxicity against human NCI-H446 cells at 100 ug/ml after 72 hrs by MTT assay; format: functional; settings: NCI-H446, 72 h, read-out: GI
Method in brief: (§1)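 Test samples (>95% pure) were dissolved in DMSO and diluted with PBS to a 1000 µg mL-1 solution. This was serially diluted in PBS to 100–3.125 µg mL-1 solutions. Human cells were seeded at (4-6) × 10^4 cells/mL, and 10 µL/well of sample was added 24 h after seeding. Plates were incubated 72 h at 37 °C in humidified 5% CO2. Viability was read by MTT at 570 nm. Doxorubicin served as positive control.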

HL-60 [2] = assay: Cytotoxicity against human HL60 cells after 72 hrs by MTT assay; format: functional, cell-based; settings: HL-60, 72 h; method in brief: as §1
HL-60 [3] = assay: Cytotoxicity against human HL60 cells at 100 ug/ml after 72 hrs by MTT assay; format: functional; settings: HL-60, 72 h, read-out: GI; method in brief: as §1
[4] = Cytotoxicity against human PC3M cells after 72 hrs by MTT assay; format: functional, cell-based; settings: PC-3M; method in brief: as §1
HCT-116 [5] = assay: Cytotoxicity against human HCT116 cells at 100 ug/ml after 72 hrs by MTT assay; format: functional; settings: HCT-116, 72 h, read-out: GI; method in brief: as §1
NCI-H446 [6] = assay: Cytotoxicity against human NCI-H446 cells after 72 hrs by MTT assay; format: functional, cell-based; settings: NCI-H446, 72 h; method in brief: as §1
[7] = Cytotoxicity against human PC3M cells at 100 ug/ml after 72 hrs by MTT assay; format: functional; settings: PC-3M, read-out: GI; method in brief: as §1
HCT-116 [8] = assay: Cytotoxicity against human HCT116 cells after 72 hrs by MTT assay; format: functional, cell-based; settings: HCT-116, 72 h; method in brief: as §1

SMILES	inhibition of growth at 100 µg/mL (NCI-H446 [1]) [%]	IC50 (HL-60 [2]) [µg/mL]	inhibition of growth at 100 µg/mL (HL-60 [3]) [%]	IC50 [4] [µg/mL]	inhibition of growth at 100 µg/mL (HCT-116 [5]) [%]	IC50 (NCI-H446 [6]) [µg/mL]	inhibition of growth at 100 µg/mL [7] [%]	IC50 (HCT-116 [8]) [µg/mL]
COc1cc2sc(=S)n(C)c(=O)c2cc1O [BRETSCHNEIDERAZINE A]	53.9	> 100	9.91	> 100	0	79.2 (≈ 310 µM)	29.4	> 100
COc1ccc2c(=O)n(C)c(=S)sc2c1OC [BRETSCHNEIDERAZINE B]	41.3	> 100	8.04	> 100	0	60.2 (≈ 224 µM)	0	> 100
COc1cc(C=O)ccc1O[C@@H]1O[C@H](CO[C@@H]2OC[C@](O)(CO)[C@H]2O)[C@@H](O)[C@H](O)[C@H]1O [BRETSCHNEIDEROSIDE A]	29.7	> 100	0.14	> 100	0	> 100	0	> 100
O=Cc1ccc(O[C@@H]2O[C@H](CO[C@@H]3OC[C@](O)(CO)[C@H]3O)[C@@H](O)[C@H](O)[C@H]2O)c(O)c1 [BRETSCHNEIDEROSIDE B]	38.4	> 100	7.25	> 100	0	> 100	0	> 100
COc1cc(CO[C@@H]2O[C@H](CO[C@@H]3OC[C@](O)(CO)[C@H]3O)[C@@H](O)[C@H](O)[C@H]2O)ccc1O [BRETSCHNEIDEROSIDE C]	40.7	> 100	5.68	> 100	9.3	> 100	6.35	> 100
COc1cccc2c1C(=O)c1c(O)c3c(c(O)c1C2=O)C[C@@](O)(C(=O)CO)C[C@@H]3O[C@H]1C[C@H](N)[C@H](O)[C@H](C)O1 [DOXORUBICIN]	91.2	0.457 (≈ 0.841 µM)	94.7	< 0.001	93.1	0.0248 (≈ 0.0456 µM)	96.4	0.286 (≈ 0.526 µM)
